Among the data in ChEMBL document CHEMBL4190190, “Furan and Lactam Jadomycin Biosynthetic Congeners Isolated from Streptomyces venezuelae ISP5230 Cultured with Nε-Trifluoroacetyl-l-lysine” (J Nat Prod, 2017) are Activity, MIC and MIC90 values, retold here.

One data set relates to Pseudomonas aeruginosa. The data set is described as follows: Antibacterial activity against Pseudomonas aeruginosa ATCC 14210 after 22 hrs by CLSI microbroth assay. In kind it is functional, organism-based. (In general: In broth dilution the organism is exposed to a series of concentrations in liquid medium.)
The next data set deals with Staphylococcus aureus. The experiment in a line: Antibacterial activity against methicillin-resistant Staphylococcus aureus ATCC 33591 after 22 hrs by CLSI microbroth assay. In kind it is functional. The note with it: ATCC 33591, 22 h. The method in brief: (§1)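 Run within a six-organism panel: MRSA, Staphylococcus warneri and vancomycin-resistant E. faecium (Gram-positive), Proteus vulgaris and Pseudomonas aeruginosa (Gram-negative), and the yeast Candida albicans. Read-out was the minimum inhibitory concentration, reported in μg mL−1.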

The subject of another data set is Staphylococcus warneri. The data set is described as follows: Antibacterial activity against Staphylococcus warneri ATCC 17917 after 22 hrs by CLSI microbroth assay. In kind it is functional. The note with it: ATCC 17917, 22 h.
The next data set deals with Enterococcus faecium. The data set is described as follows: Antibacterial activity against vancomycin-resistant Enterococcus faecium EF379 after 22 hrs by CLSI microbroth assay. In kind it is functional. The note with it: EF379, 22 h. Put shortly: as §1
A further data set concerns Proteus vulgaris. The experiment in a line: Antibacterial activity against Proteus vulgaris ATCC 12454 after 22 hrs by CLSI microbroth assay. In kind it is functional, organism-based.
The next data set relates to BJ. The data set is described as follows: Cytotoxicity against human BJ cells after 24 hrs by alamar blue assay. In kind it is cell-based. In general terms: Resazurin is reduced to fluorescent resorufin, in cell work by metabolically active cells.
The test system of the next data set is Vero. The experiment in a line: Cytotoxicity against African green monkey Vero cells after 24 hrs by alamar blue assay. In kind it is cell-based. The note with it: chlorocebus sabaeus.

Each structure is given as a SMILES string. ≈ marks a conversion by molar mass, not a printed value. Calls of active or inactive are those of the source. No cut-off for these calls is given here.

As a reminder, the MIC is the lowest concentration found to suppress growth. As to `Cc1cc(O)c2c(c1)C1OC(=O)[C@H](CCCCNC(=O)C(F)(F)F)N1C1=C2C(=O)c2cccc(O[C@H]3C[C@@H](O)[C@@H](O)[C@H](C)O3)c2C1=O` (some centres undefined), the outcome with Pseudomonas aeruginosa and with Proteus vulgaris was inactive. In addition, the MIC in the data set with Staphylococcus aureus worked out at 3 µg/mL (≈ 4.54 µM); against Staphylococcus warneri, 3 µg/mL (≈ 4.54 µM); in the data set with Enterococcus faecium, 13 µg/mL (≈ 19.7 µM). Further, the MIC90 with BJ and against Vero was over 128 µg/mL each time.
Turning to `Cc1cc(O)c2c3c(n([C@@H](CCCCNC(=O)C(F)(F)F)C(=O)O)c(=O)c2c1)C(=O)c1c(O[C@H]2C[C@@H](O)[C@@H](O)[C@H](C)O2)cccc1C3=O`, the result in the data set on Pseudomonas aeruginosa and in the data set on Proteus vulgaris was inactive. Moreover, the MIC against Staphylococcus aureus, in the data set on Staphylococcus warneri and with Enterococcus faecium was at least 100 µg/mL in each case. Besides, the MIC90 against BJ and in the data set with Vero was over 128 µg/mL throughout.
